CHOP inhibitor: inhibitors of CHOP promoter induction, primary screen, cell-based, unfolded protein response, luciferase reporter; inhibition, % at 10 µM; CHO-K1 CHOP-promoter luciferase, tunicamycin-induced, 15-18 h; actives 3.8% (n = 220,000);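 active = compounds that reduced the stress-induced luciferase reporter signal by more than about 70% of percent inhibition, limit read from the data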
XBP1 UPR activ: activators of adaptive XBP1 UPR arm, primary screen, cell-based, CHO-XBP1 luciferase reporter, luminescence, uHTS; IRE1-XBP1 UPR activation; percent of tunicamycin response, DMSO as zero; activation, % at 20 µM; actives 0.33% (n = 330,000); AID 463104, 2010;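 active = versus positive control, 20 µM dose yields 30% or more activation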
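Material: CHO-XBP1 cells stably carrying IRE1-XBP1-driven luciferase reporter / Amount: 1000 cells per well / Compound: 20 µM, 1% DMSO / Times: 6 h treatment, 37 °C / Detection: luciferase luminescence / Measure: % activation of reporter signal versus tunicamycin and DMSO controls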
MPTP inh: mitochondrial permeability transition pore inhibitors, primary screen, biochemical, isolated mouse mitochondria, absorbance; Ca2+ swelling absorbance, 30 min; actives 1.4% (n = 360,000); inhibition, % at 10 µM;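 active = inhibition of 50% or more, scaled per plate between neutral and stimulator controls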
aDG glyco act: activators of alpha-DG glycosylation, primary screen, uHTS, Pro5-aDG cells, AlphaScreen; alpha-DG glycosylation AlphaScreen (IIH6); 0% Pro5, 100% B10-LARGE cell signal; activation, % at 10 µM; actives 0.22% (n = 360,000); AID 624168, 2012;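 active = activation of at least 8% versus controls, or a plate z-score of at least 8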;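 note: Pro5 are CHO cells carrying HIG-tagged alpha-DG that lacks glycosylation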
GRIN3A LBD mod: binders of NR3A ligand-binding domain, primary screen, biophysical, differential scanning fluorimetry, uHTS; Glutamate receptor ionotropic, NMDA 3A (GRIN3A) ligand-binding domain; NR3A LBD differential scanning fluorimetry, Tm shift; 0% = protein alone, 100% = glycine-bound protein; Tm shift relative to glycine control, % at 25 µM; actives 2.5% (n = 340,000);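 active = melting temperature shift of at least 10% of the positive control shift, at one fixed dose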
UPR CHOP act: activators of apoptotic CHOP UPR arm, primary screen, cell-based, CHO-CHOP luciferase reporter, luminescence, uHTS; UPR activation; percent of tunicamycin response over DMSO baseline; activation, % at 10 µM; actives 0.34% (n = 330,000);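 active = at 10 µM dose, activation of 40% or more, normalized to positive control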
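Test system: CHO CHOP reporter cells. Input: 500 CHO-CHOP cells per well. Medium: F12 with 10% FBS. Technique: luciferase luminescence. Measure: percent activation relative to tunicamycin control. Dosing: 10 µM compound, 0.5% DMSO. Timing: 16-18 h cell attachment, then 6 h compound exposure, 37 °C.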
A number is an active result. Compounds with a hit are over-represented: about 5.6% of the library has one in this group of screens.

Results for S=C1Cc2ccccc2N1 ?
CHOP inhibitor: 107; MPTP inh: inactive; aDG glyco act: inactive; GRIN3A LBD mod: inactive

What do the screens show for `CC1(C)CC(c2nc(-c3ccc(Br)cc3)cs2)CCS1` (stereo not given)?
CHOP inhibitor: inactive; XBP1 UPR activ: inactive; MPTP inh: inactive; aDG glyco act: inactive; GRIN3A LBD mod: inactive; UPR CHOP act: inactive

What do the screens show for `Cc1cc(C)c(S(=O)(=O)c2c(C)cccc2C)c(OCC(C)C)n1`?
CHOP inhibitor: 74; XBP1 UPR activ: inactive; MPTP inh: inactive; aDG glyco act: inactive; GRIN3A LBD mod: inactive; UPR CHOP act: inactive

Results for COc1ccc(C2N(c3ccccc3)C(=O)C2(F)F)cc1OC (stereo not given) ?
XBP1 UPR activ: inactive; MPTP inh: inactive; aDG glyco act: inactive; GRIN3A LBD mod: inactive; UPR CHOP act: inactive

Results for CN(C)C(CNC(=O)c1cc(S(=O)(=O)N(C)c2ccc(F)cc2)ccc1Cl)c1cccs1 (stereo not given) ?
MPTP inh: inactive; aDG glyco act: inactive; GRIN3A LBD mod: inactive

Results for Cc1nnc(SCC(=O)NCCC2=CCCCC2)[nH]c1=O ?
XBP1 UPR activ: inactive; MPTP inh: inactive; aDG glyco act: inactive; GRIN3A LBD mod: inactive; UPR CHOP act: inactive

How did Cc1nn(Cc2ccccc2)c(Cl)c1C(=O)OCC(=O)NC(=O)NC12CC3CC(CC(C3)C1)C2 do in these assays?
CHOP inhibitor: inactive; XBP1 UPR activ: inactive; MPTP inh: inactive; aDG glyco act: inactive; GRIN3A LBD mod: 17; UPR CHOP act: inactive

What do the screens show for `COc1ncccc1-c1cc2nc(NCCCN(C)C)n(C)c(=O)c2s1`?
MPTP inh: inactive; aDG glyco act: inactive

How did Cc1ccc([N+](=O)[O-])cc1S(=O)(=O)NCCc1c(C)[nH]c2c(C)cccc12 do in these assays?
CHOP inhibitor: inactive; XBP1 UPR activ: inactive; MPTP inh: inactive; aDG glyco act: inactive; GRIN3A LBD mod: 33; UPR CHOP act: inactive

Results for COc1cc(OC)c(-c2nc3ccccc3s2)cc1OC ?
CHOP inhibitor: 72; XBP1 UPR activ: inactive; MPTP inh: inactive; aDG glyco act: inactive; GRIN3A LBD mod: inactive; UPR CHOP act: inactive

How did CCCc1nc(SCC(=O)Nc2cc(Cl)ccc2OC)c2c(=O)n(C)c(=O)n(C)c2n1 do in these assays?
CHOP inhibitor: 79; XBP1 UPR activ: inactive; UPR CHOP act: inactive

Results for CC(=O)NC(c1ccc(C(C)C)cc1)c1c(O)ccc2ccccc12 (stereo not given) ?
XBP1 UPR activ: inactive; MPTP inh: inactive; aDG glyco act: inactive; GRIN3A LBD mod: inactive; UPR CHOP act: inactive

What do the screens show for `COc1ccc(OCCCC(=O)Nc2ccc(N3CCCCC3)cc2)cc1`?
CHOP inhibitor: inactive; XBP1 UPR activ: inactive; MPTP inh: inactive; aDG glyco act: inactive; GRIN3A LBD mod: inactive; UPR CHOP act: inactive

What do the screens show for `O=c1[nH]c(=O)n(Cc2ccccc2)c2c1C(C(F)(F)F)(C(F)(F)F)N=C(c1ccco1)N2`?
CHOP inhibitor: inactive; XBP1 UPR activ: inactive; MPTP inh: inactive; aDG glyco act: inactive; GRIN3A LBD mod: inactive; UPR CHOP act: inactive

What do the screens show for `Cc1cc2oc(C(=O)Nc3ccc(S(=O)(=O)Nc4nccs4)cc3)cc(=O)c2cc1Cl`?
CHOP inhibitor: inactive; XBP1 UPR activ: inactive; MPTP inh: inactive; aDG glyco act: inactive; GRIN3A LBD mod: 17; UPR CHOP act: inactive

How did C[C@@H]1CN([C@H](C)CO)C(=O)c2c(c3ccccc3n2C)-c2ccccc2CO[C@@H]1CN(C)S(=O)(=O)c1cccs1 do in these assays?
MPTP inh: inactive; aDG glyco act: inactive

How did Cc1cccn2c(=O)nc(SCC(=O)c3ccccc3)nc12 do in these assays?
XBP1 UPR activ: inactive; MPTP inh: inactive; aDG glyco act: inactive; GRIN3A LBD mod: inactive; UPR CHOP act: inactive

How did COc1ccc(OC)c(C(=O)CSc2nnc(-c3ccc(OC)c(OC)c3)o2)c1 do in these assays?
CHOP inhibitor: 80

Results for Cn1c(N)c(C(=O)CSc2nc(N)cc(N)n2)c(=O)n(C)c1=O ?
CHOP inhibitor: inactive; XBP1 UPR activ: inactive; MPTP inh: inactive; aDG glyco act: inactive; GRIN3A LBD mod: inactive; UPR CHOP act: inactive

What do the screens show for `O=C(NCc1n[nH]c(=S)n1-c1ccc(F)cc1)c1ccc(S(=O)(=O)N2CCOCC2)cc1`?
CHOP inhibitor: 82; XBP1 UPR activ: inactive; MPTP inh: inactive; aDG glyco act: inactive; GRIN3A LBD mod: inactive; UPR CHOP act: inactive

How did Oc1ccc(F)c2cccnc12 do in these assays?
CHOP inhibitor: 72; XBP1 UPR activ: inactive; MPTP inh: inactive; aDG glyco act: inactive; GRIN3A LBD mod: inactive; UPR CHOP act: inactive

Results for CC(=O)Nc1ccc(NC(=O)CSc2nnc(NC(=O)C3CC3)s2)cc1 ?
XBP1 UPR activ: inactive; MPTP inh: inactive; aDG glyco act: inactive; GRIN3A LBD mod: inactive; UPR CHOP act: inactive

What do the screens show for `COc1cc2c(cc1NC(=O)CSc1ccccc1)oc1ccccc12`?
CHOP inhibitor: inactive; XBP1 UPR activ: inactive; MPTP inh: inactive; aDG glyco act: inactive; GRIN3A LBD mod: 35; UPR CHOP act: inactive

What do the screens show for `COc1c(C=O)c2c(c(OC)c1OC)-c1ccc(OC)c(=O)cc1C(NC(C)=O)CC2` (stereo not given)?
MPTP inh: inactive; aDG glyco act: inactive; GRIN3A LBD mod: inactive

What do the screens show for `O=C(COC(=O)COc1ccc(Br)cc1)NCc1ccccc1`?
XBP1 UPR activ: inactive; MPTP inh: inactive; aDG glyco act: inactive; GRIN3A LBD mod: inactive; UPR CHOP act: inactive

Results for CCOC(=O)c1c(NC(=O)Cn2c(C)nc3ccccc32)sc2c1CCC2 ?
CHOP inhibitor: inactive; XBP1 UPR activ: inactive; MPTP inh: inactive; aDG glyco act: inactive; GRIN3A LBD mod: inactive; UPR CHOP act: inactive

What do the screens show for `CSc1nc(-c2ccccc2)nn1C(=O)c1ccccc1`?
CHOP inhibitor: inactive; XBP1 UPR activ: inactive; MPTP inh: inactive; aDG glyco act: inactive; GRIN3A LBD mod: inactive; UPR CHOP act: inactive

Results for Cc1ccc(CNS(=O)(=O)c2ccc3c(c2)OCCO3)cc1 ?
CHOP inhibitor: inactive; XBP1 UPR activ: inactive; MPTP inh: inactive; aDG glyco act: inactive; GRIN3A LBD mod: 16; UPR CHOP act: inactive
